The values that follow come from ChEMBL document CHEMBL1132157 (J Med Chem, 1999).

The target in assay [1] is 5-hydroxytryptamine receptor 1B (Homo sapiens, UniProt P28222). In words: Displacement of [3H]5-HT binding to cloned 5-hydroxytryptamine 1B receptor stably expressed in CHO cells. Format: cell-based. Summed up:
(§1)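 Membranes from thawed CHO cells with human 5-HT1B or 5-HT1D, washed in 50 mM Tris-HCl pH 7.7, preincubated 10 min at 37 °C to remove endogenous 5-HT. Buffer holds 0.1% ascorbate, 10 μM pargyline and 4 mM CaCl2. Uses 2.0 nM [3H]5-HT, 30 min at 37 °C; 10 μM 5-HT defines nonspecific binding. Filtration; IC50 by nonlinear regression; duplicates, 2–5 occasions.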

Assay [2] is described as follows: Ratio of IC50 for human 5-HT1B to human 5-HT1D receptors.
In assay [3] the target is T1, 5-hydroxytryptamine receptor 1D (Homo sapiens, UniProt P28221). Briefly: Displacement of [3H]5-HT binding to cloned human 5-hydroxytryptamine 1D receptor stably expressed in CHO cells. It is filed as cell-based. The method in brief:
as §1
On the technique in general: Displacement assays read how much labelled ligand stays bound in the presence of the test substance.

Assay [4] concerns the target T1, 5-hydroxytryptamine receptor 1D. In words: Agonist-induced [35S]- GTPgammaS binding in CHO cells stably transfected with 5-hydroxytryptamine 1D receptor. Format: cell-based. The method in brief:
(§2)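 Membranes from thawed CHO cells with human 5-HT1D, prepared in ice-cold 20 mM Hepes/EDTA at pH 7.4, spun at 40000g. Assay buffer: 100 mM NaCl, 10 mM MgCl2, 0.1% ascorbate, 10 μM pargyline. GDP 100 μM plus drug, 20 min at 30 °C, then ice 15 min. Then 100 pM [35S]GTPγS, 30 min at 30 °C, filtration. Emax is taken as % of maximal 5-HT response; duplicates, 2–5 occasions.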

Assay [5] shares this target. Briefly: Maximum stimulation of [35S]GTP-gamma-S, binding in CHO cells expressing human 5-HT-1d relative to 5-HT. It is filed as functional, cell-based. Summed up:
as §2
(In general: GTPγS resists hydrolysis and so accumulates on activated G proteins.)

Chain of 5-hydroxytryptamine receptor 1B (P28222 whole entry): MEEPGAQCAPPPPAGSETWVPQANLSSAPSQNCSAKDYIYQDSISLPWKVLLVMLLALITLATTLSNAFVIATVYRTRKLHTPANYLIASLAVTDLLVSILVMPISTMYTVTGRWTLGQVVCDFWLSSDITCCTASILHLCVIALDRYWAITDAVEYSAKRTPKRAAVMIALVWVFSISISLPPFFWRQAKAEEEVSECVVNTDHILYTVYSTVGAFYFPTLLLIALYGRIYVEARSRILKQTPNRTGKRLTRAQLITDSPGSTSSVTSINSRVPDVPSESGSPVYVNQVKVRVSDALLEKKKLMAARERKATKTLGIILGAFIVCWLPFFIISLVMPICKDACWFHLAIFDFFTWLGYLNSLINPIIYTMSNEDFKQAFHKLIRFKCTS
T1 sequence (P28221 whole entry): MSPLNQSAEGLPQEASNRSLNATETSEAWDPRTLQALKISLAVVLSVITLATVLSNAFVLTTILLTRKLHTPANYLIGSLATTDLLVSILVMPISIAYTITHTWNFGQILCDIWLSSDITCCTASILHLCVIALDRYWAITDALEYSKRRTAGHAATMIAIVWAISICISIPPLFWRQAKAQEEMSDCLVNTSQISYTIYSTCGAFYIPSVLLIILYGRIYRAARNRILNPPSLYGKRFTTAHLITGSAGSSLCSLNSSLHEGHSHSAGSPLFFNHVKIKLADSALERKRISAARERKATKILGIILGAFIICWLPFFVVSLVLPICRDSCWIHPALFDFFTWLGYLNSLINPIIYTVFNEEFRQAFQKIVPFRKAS

As usually defined, the IC50 is the concentration needed to halve the response being measured. Low readings indicate greater potency, high ones weaker potency. `CN(C1CCN(CCCc2c[nH]c3ccc(-n4cnnc4)cc23)CC1)S(=O)(=O)c1ccccc1`: the IC50 was determined as 10 nM in assay [1] and 1.5 nM in assay [3]. The Selectivity in assay [2] is 6.7.

Take `c1cc2[nH]cc(CCN3CCCC3)c2cc1-n1cnnc1`: the Selectivity in assay [2] is 9.

One may read the EC50 as the concentration giving half of the maximal effect. `c1cc(CNC2CCN(CCCc3c[nH]c4ccc(-n5cnnc5)cc34)CC2)co1` yielded an EC50 in assay [4] of 7.1 nM. For the same molecule, the Efficacy in assay [5] amounted to 65%. The IC50 in assay [1] worked out at 78 nM; in assay [3], 4.5 nM. The Selectivity in assay [2] was 17.

`CN(Cc1ccc(S(C)(=O)=O)cc1)CC1CCN(CCCc2c[nH]c3ccc(-n4cnnc4)cc23)CC1`: the IC50 amounted to 66 nM in assay [1] and 8.1 nM in assay [3]. In addition, the Selectivity in assay [2] stood at 8.1.

`OC[C@H](NC1CCN(CCCc2c[nH]c3ccc(-n4cncn4)cc23)CC1)c1ccccc1`: the midpoint of the response in assay [4], the EC50, lay at 7.4 nM. Also, the Efficacy in assay [5] was determined as 77%. Further, the IC50 in assay [1] is 400 nM; in assay [3], 4.1 nM. Moreover, the Selectivity in assay [2] was found to be 98.

For `O=C(c1ccc(F)cc1)C1CCN(CCn2c(=O)[nH]c3ccccc3c2=O)CC1` [KETANSERIN], the IC50 in assay [1] was above 10000 nM; in assay [3], 270 nM. Besides, the Selectivity in assay [2] was above 37.

The molecule `CN(Cc1ccccc1)CC1CCN(CCCc2c[nH]c3ccc(-n4cnnc4)cc23)CC1` yielded an Efficacy in assay [5] of 93%. Moreover, the IC50 was 27 nM in assay [1] and 0.9 nM in assay [3]. Moreover, in assay [2], the Selectivity was 30.

For `CN(Cc1ccco1)C1CCN(CCCc2c[nH]c3ccc(-n4cnnc4)cc23)CC1`, the IC50 was determined as 89 nM in assay [1] and 9.3 nM in assay [3]. Also, in assay [2], the Selectivity came to 9.6.

In the case of `Oc1nc2ccccc2n1C1CCN(CCCc2c[nH]c3ccc(-n4cnnc4)cc23)CC1`, the EC50 in assay [4] amounted to 2.2 nM. This molecule also registered an Efficacy in assay [5] of 72%. The IC50 was 74 nM in assay [1] and 1.2 nM in assay [3]. Besides, in assay [2], the Selectivity was determined as 62.

As to `CN(CC1CCN(CCCc2c[nH]c3ccc(-n4cnnc4)cc23)CC1)C(=O)Nc1ccccc1`, the 50% inhibitory concentration (IC50) was determined as 6.2 nM in assay [1] and 5.9 nM in assay [3]. Further, the Selectivity in assay [2] is 1.1.

For the molecule `CC(=O)Nc1ccc(CN(C)C2CCN(CCCc3c[nH]c4ccc(-n5cnnc5)cc34)CC2)cc1`, the IC50 was 100 nM in assay [1] and 19 nM in assay [3]. Besides, the Selectivity in assay [2] came to 5.3.

For `CN(CC1CC1)C1CCN(CCCc2c[nH]c3ccc(-n4cnnc4)cc23)CC1`, the IC50 in assay [1] is 260 nM; in assay [3] it was 22 nM. Moreover, the Selectivity in assay [2] turned out to be 12.

Molecule `OC[C@H](NC1CCN(CCCc2c[nH]c3ccc(-n4cnnc4)cc23)CC1)c1ccccc1` showed an EC50 in assay [4] of 1.7 nM. The Efficacy in assay [5] is 95%. In addition, the Selectivity in assay [2] amounted to 85.

`OC[C@@H](NCC1CCN(CCCc2c[nH]c3ccc(-n4cnnc4)cc23)CC1)c1ccccc1`: the IC50 in assay [1] amounted to 34 nM; in assay [3] it was 3.4 nM. Moreover, the Selectivity in assay [2] amounted to 10.

`CN(CC1CCN(CCCc2c[nH]c3ccc(-n4cnnc4)cc23)CC1)[C@@H](CO)c1ccccc1`: the IC50 in assay [1] was found to be 85 nM; in assay [3], 6 nM. In assay [2], the Selectivity came to 14.

As to `O[C@H]1Cc2ccccc2C1NC1CCN(CCCc2c[nH]c3ccc(-n4cnnc4)cc23)CC1` (stereo partly drawn), the IC50 was 300 nM in assay [1] and 37 nM in assay [3]. Also, the Selectivity in assay [2] came out at 8.1.

Take `C[C@@H](NC1CCN(CCCc2c[nH]c3ccc(-n4cnnc4)cc23)CC1)c1ccccc1`: it took 13 nM to reach a half-maximal effect in assay [4] (EC50). Moreover, the Efficacy in assay [5] was found to be 90%. In assay [2], the Selectivity was 88. Also, the IC50 in assay [3] worked out at 0.4 nM.

Take `CN(Cc1ccc(S(C)(=O)=O)cc1)C1CCN(CCCc2c[nH]c3ccc(-n4cnnc4)cc23)CC1`: the IC50 was determined as 140 nM in assay [1] and 18 nM in assay [3]. For the same molecule, the Selectivity in assay [2] was found to be 7.8.

As for `c1ccc(NCC2CCN(CCCc3c[nH]c4ccc(-n5cnnc5)cc34)CC2)nc1`, the IC50 in assay [1] stood at 3.3 nM; in assay [3], 1.7 nM. The Selectivity in assay [2] was 1.9.

As to `c1ccc(CNC2CCN(CCCc3c[nH]c4ccc(-n5cnnc5)cc34)CC2)nc1`, the IC50 is 76 nM in assay [1] and 14 nM in assay [3]. Besides, in assay [2], the Selectivity worked out at 5.4.

For the molecule `COC[C@H](NC1CCN(CCCc2c[nH]c3ccc(-n4cnnc4)cc23)CC1)c1ccc(F)cc1`, the IC50 in assay [1] came to 89 nM; in assay [3], 1.4 nM. Besides, in assay [2], the Selectivity stood at 64.

Regarding `C[C@@H](NC1CCN(CCCc2c[nH]c3ccc(-n4cncn4)cc23)CC1)c1ccccc1`, the response in assay [4] was half-maximal at 18 nM (EC50). The molecule also came in with an Efficacy in assay [5] of 69%. Moreover, the IC50 is 420 nM in assay [1] and 18 nM in assay [3]. For the same molecule, the Selectivity in assay [2] was 23.

Regarding `C=CCN(C)C1CCN(CCCc2c[nH]c3ccc(-n4cnnc4)cc23)CC1`, the IC50 in assay [1] was 320 nM; in assay [3], 20 nM. Also, in assay [2], the Selectivity came out at 16.

As for `CNS(=O)(=O)Cc1ccc2[nH]cc(CCCN3CCC(N[C@H](C)c4ccccc4)CC3)c2c1`, the results for the IC50 in assay [1] and in assay [3] were 260 nM and 43 nM, respectively. Further, the Selectivity in assay [2] amounted to 6.

Turning to `CN(C)C[C@H](NC1CCN(CCCc2c[nH]c3ccc(-n4cnnc4)cc23)CC1)c1ccccc1`, the IC50 in assay [1] stood at 13 nM; in assay [3] it was 1.5 nM. Moreover, the Selectivity in assay [2] was determined as 8.7.

`CC(=O)Nc1ccc(C(=O)N(C)CC2CCN(CCCc3c[nH]c4ccc(-n5cnnc5)cc34)CC2)cc1`: the IC50 amounted to 40 nM in assay [1] and 17 nM in assay [3]. For the same molecule, in assay [2], the Selectivity was found to be 2.4.

Turning to `C[C@@H](NCC1CCN(CCCc2c[nH]c3ccc(-n4cnnc4)cc23)CC1)c1ccccc1`, the IC50 is 14 nM in assay [1] and 1.4 nM in assay [3]. Further, the Selectivity in assay [2] worked out at 10.

As for `c1cc(CNC2CCN(CCCc3c[nH]c4ccc(-n5cnnc5)cc34)CC2)ccn1`, the EC50 in assay [4] came out at 13 nM. The Efficacy in assay [5] amounted to 80%. Moreover, the IC50 in assay [1] turned out to be 140 nM; in assay [3] it was 24 nM. For the same molecule, in assay [2], the Selectivity came out at 5.8.

For `CN(C(=O)Nc1ccccc1)C1CCN(CCCc2c[nH]c3ccc(-n4cnnc4)cc23)CC1`, the results for the IC50 in assay [1] and in assay [3] were 140 nM and 18 nM, respectively. Further, the Selectivity in assay [2] was found to be 7.8.

Molecule `CC(=O)Nc1ccc(CN(C)CC2CCN(CCCc3c[nH]c4ccc(-n5cnnc5)cc34)CC2)cc1` came in with an EC50 in assay [4] of 2.8 nM. Also, the Efficacy in assay [5] turned out to be 94%. Further, the IC50 stood at 24 nM in assay [1] and 0.6 nM in assay [3]. Besides, in assay [2], the Selectivity came out at 40.

Turning to `OC[C@H](NCC1CCN(CCCc2c[nH]c3ccc(-n4cnnc4)cc23)CC1)c1ccccc1`, the IC50 stood at 79 nM in assay [1] and 5.9 nM in assay [3]. Besides, in assay [2], the Selectivity was 13.

In assay [4], `C[C@H](O)[C@H](NC1CCN(CCCc2c[nH]c3ccc(-n4cnnc4)cc23)CC1)c1ccccc1` had an EC50 of 30 nM. In addition, the Efficacy in assay [5] is 81%. In addition, the results for the IC50 in assay [1] and in assay [3] were 150 nM and 7.6 nM, respectively. Moreover, the Selectivity in assay [2] is 20.

In turn, `c1ccc2c(c1)CCC2NCC1CCN(CCCc2c[nH]c3ccc(-n4cnnc4)cc23)CC1` (stereo not drawn) had an EC50 in assay [4] of 1.3 nM. The molecule further yielded an Efficacy in assay [5] of 78%. The IC50 in assay [1] came to 25 nM; in assay [3] it was 1.1 nM. For the same molecule, the Selectivity in assay [2] turned out to be 23.

`CN(Cc1ccccc1)C1CCN(CCCc2c[nH]c3ccc(-n4cnnc4)cc23)CC1`: the Selectivity in assay [2] worked out at 67.

For `C[C@H](NCC1CCN(CCCc2c[nH]c3ccc(-n4cnnc4)cc23)CC1)c1ccccc1`, the values for the IC50 in assay [1] and in assay [3] were 58 nM and 4.4 nM, respectively. Further, the Selectivity in assay [2] worked out at 13.

On to `CC(=O)Nc1ccc(CNCC2CCN(CCCc3c[nH]c4ccc(-n5cnnc5)cc34)CC2)cc1`, for which the IC50 in assay [1] amounted to 8.9 nM; in assay [3], 4.2 nM. In addition, the Selectivity in assay [2] turned out to be 2.1.

Take `CC(=O)Nc1ccc(CCNC2CCN(CCCc3c[nH]c4ccc(-n5cnnc5)cc34)CC2)cc1`: the IC50 worked out at 170 nM in assay [1] and 12 nM in assay [3]. Further, the Selectivity in assay [2] came to 14.

For the molecule `CC(C)=CCCN(C)C1CCN(CCCc2c[nH]c3ccc(-n4cnnc4)cc23)CC1`, the half-inhibitory concentration (IC50) worked out at 24 nM in assay [1] and 2.6 nM in assay [3]. The Selectivity in assay [2] amounted to 9.2.

Consider `CC(=O)Nc1ccc([C@@H](C)NCC2CCN(CCCc3c[nH]c4ccc(-n5cnnc5)cc34)CC2)cc1`, for which the figures for the IC50 in assay [1] and in assay [3] were 8.9 nM and 1.5 nM, respectively. Moreover, the Selectivity in assay [2] was found to be 5.9.

As for `CC(=O)Nc1ccc(CCN(C)C2CCN(CCCc3c[nH]c4ccc(-n5cnnc5)cc34)CC2)cc1`, the IC50 in assay [1] worked out at 66 nM; in assay [3], 5.7 nM. Moreover, the Selectivity in assay [2] was determined as 12.

In the case of `NC1CCN(CCCc2c[nH]c3ccc(-n4cnnc4)cc23)CC1`, the values for the IC50 in assay [1] and in assay [3] were 63 nM and 12 nM, respectively. Further, in assay [2], the Selectivity was 5.3.

`c1cncc(CNC2CCN(CCCc3c[nH]c4ccc(-n5cnnc5)cc34)CC2)c1`: the IC50 in assay [1] was 140 nM; in assay [3] it was 35 nM. In assay [2], the Selectivity is 4.

In the case of `CN(CC1CCN(CCCc2c[nH]c3ccc(-n4cnnc4)cc23)CC1)S(=O)(=O)c1ccccc1`, the IC50 was determined as 18 nM in assay [1] and 1.6 nM in assay [3]. The Selectivity in assay [2] was determined as 11.
